Values after ≈ are worked out from the molar mass of the structure shown.
Key:
[1] = tested on: Staphylococcus epidermidis; experiment: Antimicrobial activity against Staphylococcus epidermidis ATCC 35984 at 400 ug after 18 hrs by disc-diffusion method; format: functional; details: ATCC 35984, 18 h, read-out: IZ
In short: (§1)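 Disc diffusion on Mueller-Hinton II agar per CLSI; 9 mm paper discs loaded with 400 µg compound from DMSO solution, dried, placed on agar; growth inhibition zone diameter read after 18 h at 35°C.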

[2] = tested on: Staphylococcus epidermidis; experiment: Ratio of ciprofloxacin MIC to compound MIC for hospital methicillin-resistant Staphylococcus epidermidis 76/04 after 18 hrs by twofold serial microdilution method; format: functional
In short: (§2)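 Ratio of MICs for ciprofloxacin and test agent, each from twofold serial broth microdilution in Mueller-Hinton broth following CLSI guidelines. DMSO stock was diluted in sterile water to 0.125–512 µg/mL, with a final inoculum of 10^5 CFU/mL.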

[3] = tested on: Staphylococcus epidermidis; experiment: Antimicrobial activity against hospital methicillin-resistant Staphylococcus epidermidis 23/04 after 18 hrs by twofold serial microdilution method; format: functional; details: 23/04, 18 h
In short: (§3)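 Twofold serial microdilution in Mueller-Hinton broth. Compound stock was made in DMSO and diluted in sterile water. Tested range was 0.125–512 µg/mL. Final inoculum was 10^5 CFU/mL. Plates were incubated 18 h at 35 °C. MIC is the lowest concentration preventing visible growth.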

Staphylococcus aureus [4] = experiment: Ratio of ciprofloxacin MIC to compound MIC for hospital methicillin-resistant Staphylococcus aureus 57/05 after 18 hrs by twofold serial microdilution method; format: functional; in short: as §2
[5] = tested on: Staphylococcus epidermidis; experiment: Antimicrobial activity against hospital methicillin-resistant Staphylococcus epidermidis 151/04 after 18 hrs by twofold serial microdilution method; format: functional; details: 151/04, 18 h; in short: as §3
Bacillus subtilis = experiment: Antimicrobial activity against Bacillus subtilis ATCC 6633 at 400 ug after 18 hrs by disc-diffusion method; format: functional; details: ATCC 6633, 18 h, read-out: IZ; in short: as §1
[6] = tested on: Staphylococcus epidermidis; experiment: Ratio of ciprofloxacin MIC to compound MIC for hospital methicillin-resistant Staphylococcus epidermidis 63/04 after 18 hrs by twofold serial microdilution method; format: functional; in short: as §2
Staphylococcus aureus [7] = experiment: Antimicrobial activity against Staphylococcus aureus ATCC 25923 after 18 hrs by twofold serial microdilution method; format: functional; details: ATCC 25923, 18 h
Staphylococcus aureus [8] = experiment: Ratio of ciprofloxacin MIC to compound MIC for hospital methicillin-resistant Staphylococcus aureus 573/11 after 18 hrs by twofold serial microdilution method; format: functional; in short: as §2
Vaccinia virus = experiment: Antiviral activity against Human Vaccinia virus ATCC VR-1549 infected in African green monkey Vero 76 cells assessed as reduction of virus-plaque formation after 3 days by crystal violet staining; format: functional, organism-based; details: Orthopoxvirus vaccinia, ATCC VR-1549, Vero, 72 h
Staphylococcus aureus [9] = experiment: Antimicrobial activity against hospital methicillin-resistant Staphylococcus aureus 80/05 after 18 hrs by twofold serial microdilution method; format: functional; details: 80/05, 18 h; in short: as §3
Staphylococcus aureus [10] = experiment: Antimicrobial activity against Staphylococcus aureus ATCC 6538 after 18 hrs by twofold serial microdilution method; format: functional; details: ATCC 6538, 18 h
[11] = tested on: Staphylococcus epidermidis; experiment: Antimicrobial activity against hospital methicillin-resistant Staphylococcus epidermidis 31/04 after 18 hrs by twofold serial microdilution method; format: functional; details: 31/04, 18 h; in short: as §3
Staphylococcus aureus [12] = experiment: Ratio of ciprofloxacin MIC to compound MIC for hospital methicillin-resistant Staphylococcus aureus 522/11 after 18 hrs by twofold serial microdilution method; format: functional; in short: as §2
Coxsackievirus B5 = experiment: Antiviral activity against Human coxsackievirus B5 ATCC VR-29 infected in African green monkey Vero 76 cells assessed as reduction of virus-plaque formation after 3 days by crystal violet staining; format: functional, organism-based; details: Enterovirus B, ATCC VR-29, Vero, 72 h
In short: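 Plaque reduction: Vero-76 at 2x10^5 cells/well grown to confluent monolayers, infected 2 h at 50–100 PFU/well; after removing unadsorbed virus, overlay of D-MEM, 1% inactivated FBS, 0.75% methylcellulose with or without serial compound dilutions; 3 days at 37°C, fixed and stained with crystal violet in 50% ethanol, plaques counted; EC50 by linear regression.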

[13] = tested on: Staphylococcus epidermidis; experiment: Antimicrobial activity against hospital methicillin-resistant Staphylococcus epidermidis 24/04 after 18 hrs by twofold serial microdilution method; format: functional; details: 24/04, 18 h; in short: as §3
[14] = tested on: Mammalian orthoreovirus 1; experiment: Antiviral activity against Reovirus type-1 ATCC VR-214 infected in BHK cells assessed as protection against virus-induced cytopathogenicity after 3 to 4 days by MTT assay; format: functional, cell-based; details: Mammalian orthoreovirus 1, ATCC VR-214, BHK
In short: (§4)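 Cells seeded in 96-well plates (BHK 5x10^4, MDBK 3x10^4 cells/well), grown overnight to confluence, infected at m.o.i. 0.01 (BHK for Reo-1, MDBK for BVDV); serial compound dilutions in maintenance medium with 0.5% inactivated FBS added after 1 h; viability by MTT after 3–4 days at 37°C; EC50 for 50% protection by linear regression.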

[15] = tested on: Staphylococcus epidermidis; experiment: Antimicrobial activity against hospital methicillin-resistant Staphylococcus epidermidis 63/04 after 18 hrs by twofold serial microdilution method; format: functional; details: 63/04, 18 h; in short: as §3
[16] = Antiviral activity against Bovine viral diarrhea virus 1-NADL ATCC VR-534 infected in MDBK cells assessed as protection against virus-induced cytopathogenicity after 3 to 4 days by MTT assay; format: functional, cell-based; details: Bovine viral diarrhea virus isolates and strains, ATCC VR-534, MDBK; in short: as §4
[17] = tested on: Staphylococcus epidermidis; experiment: Ratio of ciprofloxacin MIC to compound MIC for hospital methicillin-resistant Staphylococcus epidermidis 24/04 after 18 hrs by twofold serial microdilution method; format: functional
[18] = tested on: Staphylococcus epidermidis; experiment: Antimicrobial activity against Staphylococcus epidermidis ATCC 12228 after 18 hrs by twofold serial microdilution method; format: functional; details: ATCC 12228, 18 h
[19] = Cytotoxicity against African green monkey Vero 76 cells assessed as cell viability after 48 to 96 hrs by crystal violet staining; format: cell-based; details: chlorocebus sabaeus
Enterococcus faecalis = experiment: Antimicrobial activity against Enterococcus faecalis ATCC 29212 at 400 ug after 18 hrs by disc-diffusion method; format: functional; details: ATCC 29212, 18 h, read-out: IZ; in short: as §1
Proteus vulgaris = experiment: Antimicrobial activity against Proteus vulgaris NCTC 4635 at 400 ug after 18 hrs by disc-diffusion method; format: functional; details: NCTC 4635, 18 h, read-out: IZ; in short: as §1
Staphylococcus aureus [20] = experiment: Antimicrobial activity against Staphylococcus aureus NCTC 4163 at 400 ug after 18 hrs by disc-diffusion method; format: functional; details: NCTC 4163, 18 h, read-out: IZ; in short: as §1
Staphylococcus aureus [21] = experiment: Ratio of ciprofloxacin MIC to compound MIC for hospital methicillin-resistant Staphylococcus aureus 79/05 after 18 hrs by twofold serial microdilution method; format: functional; in short: as §2
[22] = tested on: Staphylococcus epidermidis; experiment: Ratio of ciprofloxacin MIC to compound MIC for hospital methicillin-resistant Staphylococcus epidermidis […]/[…] after 18 hrs by twofold serial microdilution method; format: functional, 16/04
[23] = tested on: Staphylococcus epidermidis; experiment: Antimicrobial activity against hospital methicillin-resistant Staphylococcus epidermidis 76/04 after 18 hrs by twofold serial microdilution method; format: functional; details: 76/04, 18 h; in short: as §3
[24] = Cytotoxicity against bovine MDBK cells assessed as cell viability after 48 to 96 hrs by MTT assay; format: cell-based, Bos taurus; details: cattle
[25] = tested on: Staphylococcus epidermidis; experiment: Antimicrobial activity against hospital methicillin-resistant Staphylococcus epidermidis 62/04 after 18 hrs by twofold serial microdilution method; format: functional; details: 62/04, 18 h; in short: as §3
Staphylococcus aureus [26] = experiment: Antimicrobial activity against Staphylococcus aureus ATCC 29213 at 400 ug after 18 hrs by disc-diffusion method; format: functional; details: ATCC 29213, 18 h, read-out: IZ; in short: as §1

## Fc1ccc(NC(=S)Nc2cccc(C(F)(F)F)c2)cc1Cl
[1]
  zone of inhibition at 400 µg/disc: 27 mm
[2]
  Ratio: 128
[3]
  MIC: 1 µg/mL (≈ 2.87 µM)
Staphylococcus aureus [4]
  Ratio: 128
[5]
  MIC: 2 µg/mL (≈ 5.73 µM)
Bacillus subtilis
  zone of inhibition at 400 µg/disc: 30 mm
[6]
  Ratio: 128
Staphylococcus aureus [7]
  MIC: 1 µg/mL (≈ 2.87 µM)
Staphylococcus aureus [8]
  Ratio: 128
Vaccinia virus
  EC50: > 20 µM
Staphylococcus aureus [9]
  MIC: 0.25 µg/mL (≈ 0.717 µM)
Staphylococcus aureus [10]
  MIC: 1 µg/mL (≈ 2.87 µM)
[11]
  MIC: 1 µg/mL (≈ 2.87 µM)
Staphylococcus aureus [12]
  Ratio: 128
Coxsackievirus B5
  EC50: > 20 µM
[13]
  MIC: 1 µg/mL (≈ 2.87 µM)
[14]
  EC50: > 10 µM
[15]
  MIC: 0.5 µg/mL (≈ 1.43 µM)
[16]
  EC50: > 11 µM
[17]
  Ratio: 128
[18]
  MIC: 2 µg/mL (≈ 5.73 µM)
[19]
  CC50: 20 µM
Enterococcus faecalis
  zone of inhibition at 400 µg/disc: 20 mm
Proteus vulgaris
  zone of inhibition at 400 µg/disc: 14 mm
Staphylococcus aureus [20]
  zone of inhibition at 400 µg/disc: 30 mm
Staphylococcus aureus [21]
  Ratio: 128
[22]
  Ratio: 128
[23]
  MIC: 0.25 µg/mL (≈ 0.717 µM)
[24]
  CC50: 11 µM
[25]
  MIC: 0.5 µg/mL (≈ 1.43 µM)
Staphylococcus aureus [26]
  zone of inhibition at 400 µg/disc: 30 mm

Source: ChEMBL document CHEMBL3616436, “Synthesis, cytotoxicity and antimicrobial activity of thiourea derivatives incorporating 3-(trifluoromethyl)phenyl moiety” (Eur J Med Chem, 2015)
